Converted amounts (≈) assume the structure as drawn. Where a SMILES comes first, the peptide text is derived from it. [ ]: non-standard residue; d: D form. Gly(1-adamantyl) = N[C@H](C(=O)O)C12CC3CC(CC(C3)C1)C2; Orn = NCCC[C@H](N)C(=O)O
What was measured:
[1] = tested on: Staphylococcus epidermidis; test: Antimicrobial activity against Staphylococcus epidermidis ATCC 12228 by broth dilution method; assay type: functional
In short: (§1)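 Stored at −70 °C, grown at 35 °C on Columbia sheep-blood agar, then suspended in physiological saline to OD 0.1 AU at 595 nm and diluted 100× in saline. 2 µL inoculum was added to 50 µL cation-adjusted Mueller Hinton II broth. Peptides in methanol (4 g/L stock) were diluted in water, then two-fold in broth (64–1 mg/L). Incubation was 35 °C for 24–48 h. MIC is the lowest concentration inhibiting growth.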

[2] = tested on: Staphylococcus aureus; test: Antimicrobial activity against Staphylococcus aureus ATCC 29213 by broth dilution method; assay type: functional
In short: (§2)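 Frozen (−70 °C) stocks grown at 35 °C on Columbia sheep-blood agar, suspended in physiological saline to OD595 0.1, diluted 100×; 2 µL inoculum into 50 µL cation-adjusted Mueller Hinton II broth in 96-well plates. Peptides dissolved in methanol (4 g/L), diluted in water, two-fold serial dilutions in broth (64–1 mg/L). Incubation at 35 °C, 24–48 h; MIC = lowest concentration inhibiting growth.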

[3] = tested on: Pseudomonas aeruginosa; test: Antimicrobial activity against Pseudomonas aeruginosa ATCC 27853 by broth dilution method; assay type: functional; in short: as §1
[4] = tested on: Escherichia coli; test: Antimicrobial activity against Escherichia coli ATCC 25922 by broth dilution method; assay type: functional; in short: as §1
[5] = tested on: Bacillus cereus; test: Antimicrobial activity against Bacillus cereus ATCC 11778 by broth dilution method; assay type: functional; in short: as §1
[6] = tested on: Enterococcus faecalis; test: Antimicrobial activity against Enterococcus faecalis ATCC 29212 by broth dilution method; assay type: functional; in short: as §1
[7] = tested on: Staphylococcus aureus; test: Antimicrobial activity against community acquired methicillin-resistant Staphylococcus aureus isolate 1110301146 by broth dilution method; assay type: functional; in short: as §2
[8] = tested on: Staphylococcus aureus; test: Antimicrobial activity against methicillin-resistant Staphylococcus aureus isolate 1110301981 by broth dilution method; assay type: functional; in short: as §2
[9] = tested on: Staphylococcus aureus; test: Antimicrobial activity against methicillin-resistant Staphylococcus aureus N229 by broth dilution method; assay type: functional; in short: as §2
[10] = tested on: Staphylococcus aureus; test: Antimicrobial activity against methicillin-resistant Staphylococcus aureus N133 by broth dilution method; assay type: functional; in short: as §2
[11] = tested on: Staphylococcus aureus; test: Antimicrobial activity against methicillin-resistant Staphylococcus aureus ATCC 49775 by broth dilution method; assay type: functional; in short: as §2
[12] = tested on: Staphylococcus aureus; test: Antimicrobial activity against methicillin-resistant Staphylococcus aureus ATCC 43300 by broth dilution method; assay type: functional; in short: as §2
[13] = Toxicity in Erythrocyte assessed as concentration required to achieve 100% hemolysis after 4 hrs; assay type: cell-based
In short: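 Heparinized fresh blood was centrifuged (1000g, 10 min, 10 °C). Erythrocytes were washed three times in 0.85% saline and diluted to a 1/25 packed volume. Peptides were prepared as a 1.5 mM stock in 30% DMSO/0.5 mM saline and serially two-fold diluted in triplicate rows. 1% Triton-X served as the full-lysis control. Incubation was 37 °C for 4 h, then centrifugation; supernatant was read. Value is the concentration giving 100% lysis.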

[14] = Therapeutic index, concentration required to achieve 100% hemolysis in erythrocyte to MIC for Staphylococcus aureus ATCC 29213; conditions: erythrocytes; read-out: Ratio
In short: (§3)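 Therapeutic index was taken as the concentration for 100% haemolysis divided by MIC for the given strain.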

[15] = Therapeutic index, concentration required to achieve 100% hemolysis in erythrocyte to MIC for Escherichia coli ATCC 25922; conditions: erythrocytes; in short: as §3

Compound | MIC [1] | MIC [2] | MIC [3] | MIC [4] | MIC [5] | MIC [6] | MIC [7] | MIC [8] | MIC [9] | MIC [10] | MIC [11] | MIC [12] | Activity [13] | selectivity ratio [14] | selectivity ratio [15]
CC(C)[C@@H]1NC(=O)[C@H](CCCN)NC(=O)[C@@H]2CCCN2C(=O)[C@@H](Cc2ccccc2)NC(=O)[C@H](CCCN)NC(=O)[C@H](CC23CC4CC(CC(C4)C2)C3)NC(=O)[C@H](CCCN)NC(=O)[C@H](C(C)C)NC(=O)[C@H](CCCN)NC(=O)[C@@H]2CCCN2C(=O)[C@@H](Cc2ccccc2)NC(=O)[C@H](CCCN)NC(=O)[C@H](CC23CC4CC(CC(C4)C2)C3)NC(=O)[C@H](CCCN)NC1=O | 8 µg/mL (≈ 4.49 µM) | 8 µg/mL (≈ 4.49 µM) | 8 µg/mL (≈ 4.49 µM) | 32 µg/mL (≈ 18 µM) | 8 µg/mL (≈ 4.49 µM) | 8 µg/mL (≈ 4.49 µM) | 8 µg/mL (≈ 4.49 µM) | 8 µg/mL (≈ 4.49 µM) | 8 µg/mL (≈ 4.49 µM) | 8 µg/mL (≈ 4.49 µM) | 8 µg/mL (≈ 4.49 µM) | 8 µg/mL (≈ 4.49 µM) | 31.3 µM | 3.9 | 3.9
NCCC[C@@H]1NC(=O)[C@H](C23CC4CC(CC(C4)C2)C3)NC(=O)[C@H](CCCN)NC(=O)[C@@H]2CCCN2C(=O)[C@@H](Cc2ccccc2)NC(=O)[C@H](CCCN)NC(=O)[C@H](C23CC4CC(CC(C4)C2)C3)NC(=O)[C@H](CCCN)NC(=O)[C@@H]2CCCN2C(=O)[C@@H](Cc2ccccc2)NC1=O (cyclo([Orn][dF]P[Orn][Gly(1-adamantyl)][Orn][dF]P[Orn][Gly(1-adamantyl)])) | 4 µg/mL (≈ 3.01 µM) | 8 µg/mL (≈ 6.03 µM) | 8 µg/mL (≈ 6.03 µM) | 16 µg/mL (≈ 12.1 µM) | 8 µg/mL (≈ 6.03 µM) | 8 µg/mL (≈ 6.03 µM) | 8 µg/mL (≈ 6.03 µM) | 8 µg/mL (≈ 6.03 µM) | 8 µg/mL (≈ 6.03 µM) | 8 µg/mL (≈ 6.03 µM) |  |  | 500 µM | 62.5 | 62.5
CC(C)C[C@@H]1NC(=O)[C@H](CCCCN)NC(=O)[C@H](C(C)C)NC(=O)[C@@H]2CCCN2C(=O)[C@@H](Cc2ccc(O)cc2)NC(=O)[C@H](CC(C)C)NC(=O)[C@H](CCCCN)NC(=O)[C@H](C(C)C)NC(=O)[C@H](CCCCN)NC(=O)[C@H](CC(C)C)NC(=O)[C@@H]2CCCN2C(=O)[C@@H](Cc2ccc(O)cc2)NC(=O)[C@H](C(C)C)NC(=O)[C@H](CCCCN)NC1=O (cyclo(KLKV[dY]PLKVKL[dY]PV)) |  |  |  |  |  |  |  |  |  |  |  |  | 3.9 µM |  | 
CC(C)C[C@@H]1NC(=O)[C@H](CCCN)NC(=O)[C@H](C(C)C)NC(=O)[C@@H]2CCCN2C(=O)[C@@H](Cc2ccccc2)NC(=O)[C@H](CC(C)C)NC(=O)[C@H](CCCN)NC(=O)[C@H](C(C)C)NC(=O)[C@H](CCCN)NC(=O)[C@H](CC(C)C)NC(=O)[C@@H]2CCCN2C(=O)[C@@H](Cc2ccccc2)NC(=O)[C@H](C(C)C)NC(=O)[C@H](CCCN)NC1=O (cyclo(L[Orn]V[Orn]L[dF]PV[Orn]L[Orn]V[dF]P)) | 8 µg/mL (≈ 5.06 µM) | 16 µg/mL (≈ 10.1 µM) | 32 µg/mL (≈ 20.2 µM) | 64 µg/mL (≈ 40.5 µM) | 4 µg/mL (≈ 2.53 µM) | 8 µg/mL (≈ 5.06 µM) |  |  |  |  |  |  | 3.9 µM | 0.2 | 0.1
CC(C)C[C@@H]1NC(=O)[C@H](CCCCN)NC(=O)[C@H](C(C)C)NC(=O)[C@@H]2CCCN2C(=O)[C@@H](Cc2ccc(O)cc2)NC(=O)[C@H](CC(C)C)NC(=O)[C@H](CCCCN)NC(=O)[C@H](C(C)C)NC(=O)[C@H](CCCCN)NC(=O)[C@H](CC(C)C)NC(=O)[C@@H]2CCCN2C(=O)[C@@H](Cc2ccc(O)cc2)NC(=O)[C@H](C(C)C)NC(=O)[C@H](CCCCN)NC1=O (cyclo(VKLKV[dY]PLKVKL[dY]P)) | 64 µg/mL (≈ 38.3 µM) | > 64 µg/mL | > 64 µg/mL | > 64 µg/mL | 32 µg/mL (≈ 19.2 µM) | 32 µg/mL (≈ 19.2 µM) |  |  |  |  |  |  |  |  | 

Reference: ChEMBL document CHEMBL1287679, “Tuning hydrophobicity of highly cationic tetradecameric Gramicidin S analogues using adamantane amino acids” (Bioorg Med Chem, 2010)
